# What was measured:
# [1] = biological target: T1, Cytochrome P450 11B1, mitochondrial (Homo sapiens, UniProt P15538); assay: Inhibition of human CYP11B1 expressed in V79 MZh cells using [1,2-3H]-11-deoxycorticosterone as substrate for 6 hrs by HPTLC analysis; format: cell-based, V79MZh
# T1 sequence (P15538 whole entry): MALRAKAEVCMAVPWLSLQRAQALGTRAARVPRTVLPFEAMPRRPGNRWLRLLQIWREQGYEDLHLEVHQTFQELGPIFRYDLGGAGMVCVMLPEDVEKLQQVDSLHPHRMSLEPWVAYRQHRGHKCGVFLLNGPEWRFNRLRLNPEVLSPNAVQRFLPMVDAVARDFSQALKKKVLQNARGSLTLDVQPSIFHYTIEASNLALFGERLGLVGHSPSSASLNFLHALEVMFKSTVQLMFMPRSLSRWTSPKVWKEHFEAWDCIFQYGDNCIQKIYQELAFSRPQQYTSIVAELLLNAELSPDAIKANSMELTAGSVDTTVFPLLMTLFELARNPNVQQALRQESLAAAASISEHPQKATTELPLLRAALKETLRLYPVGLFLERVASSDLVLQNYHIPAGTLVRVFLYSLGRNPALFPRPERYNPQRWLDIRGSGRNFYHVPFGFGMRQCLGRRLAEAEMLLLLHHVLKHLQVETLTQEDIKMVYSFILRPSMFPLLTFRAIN
# How it was run: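 Hamster fibroblast V79 MZh cells stably expressing human CYP11B1, grown to confluence in 6-well plates. Radiolabelled deoxycorticosterone at 100 nM, test inhibitor across a concentration range, 6 h incubation. Supernatant extracted with chloroform and centrifuged. Steroids redissolved in chloroform and separated by HPTLC. IC50 is the mean of at least three experiments, relative SD below 25%.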
# [2] = biological target: T2, Cytochrome P450 11B2, mitochondrial (Homo sapiens, UniProt P19099); assay: Inhibition of human CYP11B2 expressed in V79 MZh cells using [1,2-3H]-11-deoxycorticosterone as substrate for 30 mins by HPTLC analysis; format: cell-based, V79MZh
# T2 sequence (P19099 whole entry): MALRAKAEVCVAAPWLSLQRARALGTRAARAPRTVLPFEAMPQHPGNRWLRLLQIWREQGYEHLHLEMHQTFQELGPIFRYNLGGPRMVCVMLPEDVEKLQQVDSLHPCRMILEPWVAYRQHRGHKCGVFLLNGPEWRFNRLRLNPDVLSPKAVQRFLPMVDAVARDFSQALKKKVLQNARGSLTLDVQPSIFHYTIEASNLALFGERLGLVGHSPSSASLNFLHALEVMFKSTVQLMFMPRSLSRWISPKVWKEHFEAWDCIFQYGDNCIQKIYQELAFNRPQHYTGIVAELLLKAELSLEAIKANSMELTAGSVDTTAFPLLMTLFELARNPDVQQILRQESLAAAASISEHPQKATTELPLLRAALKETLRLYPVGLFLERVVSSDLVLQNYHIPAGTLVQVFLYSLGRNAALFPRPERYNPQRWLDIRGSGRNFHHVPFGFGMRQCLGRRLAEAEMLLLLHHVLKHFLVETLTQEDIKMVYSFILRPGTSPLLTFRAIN
# How it was run: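 Confluent V79 MZh hamster fibroblasts expressing human CYP11B2, in 6-well plates. Reaction started with [1,2-3H]-11-deoxycorticosterone (100 nM) plus inhibitor at several concentrations and run 30 min. Chloroform extraction of supernatant, then HPTLC of steroids. Mean of ≥3 experiments, relative SD <25%.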
# Homo sapiens = species on record: Homo sapiens; assay: Selectivity index, ratio of IC50 for human CYP11B2 to IC50 for human CYP11B1
# How it was run: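 Calculated as IC50(CYP11B2)/IC50(CYP11B1). Both IC50s come from V79 MZh hamster fibroblasts expressing the human enzyme, with 100 nM radiolabelled deoxycorticosterone: 6 h for 11B1 and 30 min for 11B2. Readout by HPTLC.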
# Aromatase = biological target: T3, Aromatase (Homo sapiens, UniProt P11511); assay: Inhibition of human placental CYP19 using [1beta-3H]-androstenedione as substrate for 3 hrs measured as formation of [3]H2O in presence of NADPH
# T3 sequence (P11511 whole entry): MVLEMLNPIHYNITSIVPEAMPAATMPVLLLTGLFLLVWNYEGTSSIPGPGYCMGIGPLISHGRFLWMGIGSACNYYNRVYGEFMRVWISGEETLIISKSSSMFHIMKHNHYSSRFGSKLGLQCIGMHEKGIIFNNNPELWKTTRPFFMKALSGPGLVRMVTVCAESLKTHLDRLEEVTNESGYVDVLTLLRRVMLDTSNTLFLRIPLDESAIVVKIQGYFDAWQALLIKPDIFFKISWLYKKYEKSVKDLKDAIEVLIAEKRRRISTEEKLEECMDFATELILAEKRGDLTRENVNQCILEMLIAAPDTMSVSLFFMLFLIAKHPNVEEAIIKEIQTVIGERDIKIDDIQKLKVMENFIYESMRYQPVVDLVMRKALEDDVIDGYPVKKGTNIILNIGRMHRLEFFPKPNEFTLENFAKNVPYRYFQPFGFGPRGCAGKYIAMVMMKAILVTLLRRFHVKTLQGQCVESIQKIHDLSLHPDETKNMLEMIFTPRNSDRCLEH
# How it was run: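 Microsomes from fresh human term placenta. [1β-3H]androstenedione 500 nM, NADPH, glucose 6-phosphate and dehydrogenase plus inhibitor in 0.05 M phosphate pH 7.4, preincubated 5 min at 30 °C. Started with microsomal protein and run 3 h. Ethyl acetate stop, HgCl2, dextran-coated charcoal to remove steroids. 3H2O released measured. Mean of ≥3 experiments, RSD <25%.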
# [3] = Cytotoxicity against HEK293 cells assessed as cell viability upto 100 times IC50 concentration for 3 hrs by MTT assay; format: cell-based; conditions: human, read-out: Activity
# How it was run: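 HEK293 cells in DMEM with 10% FCS, exposed to 0.1 and 1 μM compound for 3 h at 37 °C, 5% CO2, humidified. Then MTT (5 mg/mL stock in PBS) added for a further 3 h. Stopped and lysed with 10% SDS in 0.01 N HCl. Viability from MTT reduction, expressed as % of control.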
# [4] = biological target: T4, Steroid 17-alpha-hydroxylase/17,20 lyase (Homo sapiens, UniProt P05093); assay: Inhibition of human CYP17 expressed in Escherichia coli co-transfected with rat NADPH-P450 reductase using progesterone as substrate for 30 mins measured as formation of 17alpha-hydroxyprogesterone and 16alpha-hydroxyprogesterone in presence of NADPH
# T4 sequence (P05093 whole entry): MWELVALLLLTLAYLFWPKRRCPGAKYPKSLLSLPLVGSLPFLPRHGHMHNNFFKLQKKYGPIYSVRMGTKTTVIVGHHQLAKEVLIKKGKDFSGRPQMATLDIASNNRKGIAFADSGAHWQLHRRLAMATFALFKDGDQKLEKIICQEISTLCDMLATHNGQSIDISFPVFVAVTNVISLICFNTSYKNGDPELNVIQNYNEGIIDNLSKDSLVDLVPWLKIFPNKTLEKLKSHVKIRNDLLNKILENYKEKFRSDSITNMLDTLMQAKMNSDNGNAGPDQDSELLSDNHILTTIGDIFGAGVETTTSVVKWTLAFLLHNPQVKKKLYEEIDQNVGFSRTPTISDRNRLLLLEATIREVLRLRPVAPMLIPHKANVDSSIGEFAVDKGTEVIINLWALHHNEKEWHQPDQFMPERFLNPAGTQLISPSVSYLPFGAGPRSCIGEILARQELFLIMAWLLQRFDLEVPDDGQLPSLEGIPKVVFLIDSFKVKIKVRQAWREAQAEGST
# How it was run: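 Membrane pellet from E. coli co-expressing human CYP17 and rat NADPH-P450 reductase (lysozyme, sonication, 4 °C). Progesterone 25 μM with NADPH-generating system (NADP+, glucose 6-phosphate, G6P dehydrogenase) and inhibitor, preincubated 5 min at 37 °C. Membranes added, 30 min at 37 °C. Acid quench, ethyl acetate extraction. Readout: 17α- and 16α-hydroxyprogesterone formed. Mean of ≥3 runs.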
structure (smiles),measurement,setting,value
O=c1c(Cc2cccnc2)coc2cc(F)ccc12,IC50,[1],> 10000 nM
same,IC50,[2],> 10000 nM
O=c1cc(Cc2cccnc2)oc2cc(F)ccc12,IC50,[1],> 10000 nM
same,IC50,[2],> 10000 nM
O=c1c(Cn2ccnc2)coc2ccccc12,Ratio IC50,Homo sapiens,2.9
same,IC50,[1],180 nM
same,IC50,[2],522 nM
O=c1cc(Cc2ccncc2)oc2ccccc12,Ratio IC50,Homo sapiens,5.6
same,IC50,[1],222 nM
same,IC50,[2],1240 nM
COc1ccc2c(=O)c(Cn3ccnc3)coc2c1,Ratio IC50,Homo sapiens,2.1
same,IC50,[1],372 nM
same,IC50,[2],768 nM
COc1ccc2c(=O)cc(Cc3cccnc3)oc2c1,IC50,[1],> 10000 nM
same,IC50,[2],> 10000 nM
O=c1c(Cc2ccncc2)coc2cc(F)ccc12,IC50,Aromatase,5000 nM
same,viability at 3 h,[3],95%
same,Ratio IC50,Homo sapiens,5.3
same,IC50,[1],58.1 nM
same,IC50,[2],317 nM
same,IC50,[4],6600 nM
O=c1c(Cc2cccnc2)coc2ccccc12,IC50,[1],> 10000 nM
same,IC50,[2],> 10000 nM
COc1ccc2c(=O)c(Cc3ccncc3)coc2c1,Ratio IC50,Homo sapiens,5
same,IC50,[1],612 nM
same,IC50,[2],3270 nM
O=c1cc(Cn2ccnc2)oc2ccccc12,Ratio IC50,Homo sapiens,2
same,IC50,[1],253 nM
same,IC50,[2],500 nM
O=c1c(Cc2c[nH]cn2)coc2ccccc12,viability at 3 h,[3],95%
same,Ratio IC50,Homo sapiens,4.1
same,IC50,[1],29.5 nM
same,IC50,[2],121 nM
COc1ccc2c(=O)cc(Cc3ccncc3)oc2c1,IC50,[1],3600 nM
same,IC50,[2],> 5000 nM
O=c1cc(Cc2ccncc2)oc2cc(F)ccc12,IC50,Aromatase,> 10000 nM
same,Ratio IC50,Homo sapiens,7.8
same,IC50,[1],82.7 nM
same,IC50,[2],643 nM
same,IC50,[4],> 10000 nM
COc1ccc2c(=O)c(Cc3c[nH]cn3)coc2c1,IC50,Aromatase,7900 nM
same,Ratio IC50,Homo sapiens,9.8
same,IC50,[1],109 nM
same,IC50,[2],1070 nM
same,IC50,[4],> 10000 nM
COc1ccc2c(=O)cc(Cn3ccnc3)oc2c1,Ratio IC50,Homo sapiens,1.4
same,IC50,[1],1600 nM
same,IC50,[2],2270 nM
O=c1cc(Cn2ccnc2)oc2cc(F)ccc12,Ratio IC50,Homo sapiens,1.9
same,IC50,[1],327 nM
same,IC50,[2],620 nM
O=c1c(Cc2ccncc2)coc2ccccc12,IC50,Aromatase,6100 nM
same,Ratio IC50,Homo sapiens,10.8
same,IC50,[1],88.2 nM
same,IC50,[2],954 nM
same,IC50,[4],4800 nM
O=c1c(Cc2c[nH]cn2)coc2cc(F)ccc12,IC50,Aromatase,3100 nM
same,viability at 3 h,[3],95%
same,Ratio IC50,Homo sapiens,9.8
same,IC50,[1],9.7 nM
same,IC50,[2],94.9 nM
same,IC50,[4],> 10000 nM
O=c1cc(Cc2cccnc2)oc2ccccc12,IC50,[1],> 10000 nM
same,IC50,[2],> 10000 nM
COc1ccc2c(=O)c(Cc3cccnc3)coc2c1,IC50,[1],> 10000 nM
same,IC50,[2],> 10000 nM
O=c1c(Cn2ccnc2)coc2cc(F)ccc12,Ratio IC50,Homo sapiens,2.5
same,IC50,[1],86.9 nM
same,IC50,[2],214 nM

# Source: ChEMBL document CHEMBL3792376, “Exploiting the Chromone Scaffold for the Development of Inhibitors of Corticosteroid Biosynthesis” (J Med Chem, 2016)
